Hits are enriched below; roughly 1.6% of the tested compounds scored in any of these assays.
SKN-1 block – C. elegans SKN-1 inhibition | C. elegans VP596 Pgst-4::GFP/RFP ratio, acrylamide-induced, 24 h | inhibition, % at 21.8 µM | 360,000 compounds, 0.49% hits | AID 624304;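 active = interference check ratio from 0.5 to 1.5 plus GFP to RFP signal ratio inhibition reaching or exceeding a fixed threshold, cut at about 30% in these data, passing the limit was not always enough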
Rin1-Abl PPI inh – inhibitors of human Rin1-Abl protein interaction; inhibition, % at 7.35 µM; 360,000 compounds, 0.4% hits; TR-FRET Rin1/Abl binding, biochemical; in the data active = inhibition above about 5%, passing the limit was not always enough
Arr AP2 block – human beta-arrestin and AP2 interaction inhibition; FITC-arrestin peptide / GST-AP2 beads, flow cytometry; AP2 beta2 appendage carries R879A mutation; inhibition, % at 10 µM; 340,000 compounds, 0.31% hits;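 active = inhibition above a set limit, near 3 SD of compounds lacking own fluorescence, cut at about 54% in these data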
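test system = AP2 appendage R879A on GSH beads | buffer or medium = PBS plus Tween 20 (0.05%) and BSA (0.1%) | incubation = 12 min plus 1 h, RT | detection = bead flow cytometry, FITC channel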
MT1-MMP act inh – MT1-MMP (human) activation inhibition; 360,000 compounds, 0.061% hits; AID 651647; HT1080 RFP-PRO-GFP cells, GFP/RFP ratio fluorescence, overnight; percent of plate control window, DMSO zero; P50281; GFP/RFP ratio change, % at 20 µM;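 active = GFP/RFP ratio change of at least 30% with cell ATP level not reduced by more than half and red fluorescence within 50% of control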
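Read-out: GFP/RFP fluorescence ratio; Test system: RFP-PRO-GFP reporter HT1080 cells; Compound dosing: single-point 20 µM compound, 1% DMSO; Times: overnight compound exposure at 37 °C.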
Tb MetRS inh – blocks T. brucei methionyl-tRNA synthetase activity; purified T. brucei MetRS, ATP depletion, Kinase-Glo luminescence; inhibition, % at 11.9 µM; AID 624268; 360,000 compounds, 0.4% hits;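 active = inhibition above a per-plate cutoff of the control wells' mean inhibition plus 3 SD, cut at about 5.5% in these data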
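Test system: purified T. brucei MetRS enzyme. Also added: ATP, methionine and E. coli bulk tRNA substrates. Compound: 11.9 µM single point. Schedule: 15 min enzyme-compound preincubation, 2 h reaction, 10 min detection, 25 °C. Signal: luciferase luminescence of residual ATP, Kinase-Glo. Evaluation: percent inhibition versus plate control medians. Controls: DMSO wells, low control.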
Rin1 Abl conf – confirmation of inhibitors of human Rin1-Abl interaction. shares compounds with Rin1-Abl PPI inh. TR-FRET Rin1-Abl binding, purified proteins. inhibition, % at 7.35 µM. 1,300 compounds, 49% hits
GFP quencher – counter-screen for Rin1-Abl inhibitors: GFP fluorescence quenchers; shares compounds with Rin1-Abl PPI inh; inhibitors/quenchers counterscreen; inhibition, % at 6.75 µM; 1,300 compounds, 8.5% hits; AID 602125;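 also: ABL1-eGFP fusion protein alone without its partner RIN1-SBP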
GFP quench DR – quenches GFP in dose response, Rin1-Abl counter-screen; shares compounds with Rin1-Abl PPI inh; GFP fluorescence interference/quenching counterscreen; IC50, µM; 230 tested, under 10 active; AID 602182; call rule not given here;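 also: ABL1-eGFP fusion protein alone without its RIN1 binding partner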
Of the large screens only hits and unclear results are named; the others gave an inactive call (follow-up assays come after a bar, where shown). Rule as the data show it, unless noted: active = inhibition above about 6.5%; inactive = the rest.

O=C(NCCc1ccc(Cl)cc1)c1ccc(NC2=NC3CS(=O)(=O)CC3S2)cc1 (stereo not given)	Rin1-Abl PPI inh 7.4 | Rin1 Abl conf 8.1 | GFP quencher inactive
CN(C)c1ccc(C(=O)/C=C/c2ccco2)cc1	none
CC(=O)Oc1ccc(/C=C2/C(=O)N(c3ccccc3)N=C2C)cc1	Rin1-Abl PPI inh 11 | Rin1 Abl conf inactive | GFP quencher inactive
CC(=O)c1sc(NC(=O)c2ccc(Br)o2)nc1C	Rin1-Abl PPI inh 12 | Rin1 Abl conf inactive | GFP quencher inactive
Nc1nccnc1C(=O)OCC(=O)NNC(=O)c1ccccc1	Rin1-Abl PPI inh 8.2 | Rin1 Abl conf inactive | GFP quencher inactive
COc1cc2c(cc1OC)CN(C(=S)Nc1ccccc1)CC2	none
CCOc1cc(N2CCOCC2)c(OCC)cc1NC(C)C(=O)N1CCN(CC)CC1 (stereo not given)	Rin1-Abl PPI inh 38 | Rin1 Abl conf inactive | GFP quencher inactive
COc1ccccc1NCC(=O)Nc1cc(S(=O)(=O)N2CCOCC2)ccc1N1CCOCC1	Rin1-Abl PPI inh 9.2 | Rin1 Abl conf 8.2 | GFP quencher inactive
CN(C)CCNC(=O)c1cccc(S(=O)(=O)Nc2ccc(F)cc2)c1	Rin1-Abl PPI inh 9.2 | Rin1 Abl conf inactive | GFP quencher inactive
CCCSc1nnc(CSc2nc(C)cc(C)n2)n1C	Rin1-Abl PPI inh 19.8 | Rin1 Abl conf 14.8 | GFP quencher inactive
C[C@@H]1CN([C@@H](C)CO)C(=O)CCCn2nncc2CO[C@H]1CN(C)Cc1cccc(C(F)(F)F)c1	none (no result: Arr AP2 block)
CNS(=O)(=O)c1ccc(CNC[C@H]2O[C@@H](n3cnc4c(=O)[nH]c(N)nc43)[C@H](O)[C@@H]2O)cc1	none (no result: Arr AP2 block)
COc1cc2c(C(=O)N3CCN(c4cccc(Cl)c4)CC3)cn(C)c(=O)c2cc1OC	Rin1-Abl PPI inh 17 | Rin1 Abl conf 32 | GFP quencher inactive | GFP quench DR inactive
Cc1[nH]c(=O)[nH]c1C(=O)CCCCC(=O)O	Rin1-Abl PPI inh 89 (no result: MT1-MMP act inh) | Rin1 Abl conf 98 | GFP quencher inactive | GFP quench DR inactive
CC1C(=O)N(Cc2cn(CCC3OCCO3)nn2)CCS(=O)(=O)N1Cc1ccc(-c2ccc(Cl)c(Cl)c2)cc1 (stereo not given)	none (no result: Arr AP2 block)
COc1ccccc1CNC(=O)CSc1nnc2ccc(-c3cccnc3)nn12	Rin1-Abl PPI inh 13 | Rin1 Abl conf 17 | GFP quencher inactive | GFP quench DR inactive
O=c1c2ccccc2cnn1Cc1n[nH]c(=S)n1-c1ccc(Cl)cc1	none
NS(=O)(=O)c1cccc(NC(=O)COC(=O)c2ccc(S(=O)(=O)N3CCOCC3)cc2)c1	none
CCOC(=O)CC1ON(C)C(=O)N1c1ccc(Cl)cc1Cl (stereo not given)	Rin1-Abl PPI inh 7.0 | Rin1 Abl conf inactive | GFP quencher inactive
O=C(CCS(=O)(=O)c1ccc(Br)cc1)N1CCN(c2ccccc2F)CC1	none
COc1cccc(CNC(=O)c2ccc(S(=O)(=O)N3CCCCC3)cc2)c1	none (no result: Arr AP2 block)
CN1OC(CC(=O)O)N(c2ccc(Cl)cc2)C1=O (stereo not given)	none
COc1ccc(N2C(=O)CC(Sc3nc(C)cc(C)c3C#N)C2=O)cc1 (stereo not given)	none
CCOC(=O)N1CCN(C(=O)C[C@@H]2C[C@@]3(C(=O)OCC)CCCC=C3N(CCC3=CCCCC3)C2=O)CC1	none (no result: Rin1-Abl PPI inh, Arr AP2 block)
O=C(C(=O)N1CCN(C/C=C/c2ccccc2)CC1)c1ccccc1	none (no result: Rin1-Abl PPI inh, Arr AP2 block)
O=C1c2cccnc2-c2ncccc21	none
CC(C)N=c1scc(-c2cccs2)n1/N=C/c1ccc(O)c(O)c1O	Rin1-Abl PPI inh 14 | Rin1 Abl conf 12 | GFP quencher inactive
O=C(Cc1ccc(NC2=NC3CS(=O)(=O)CC3S2)cc1)NCc1ccccc1Cl (stereo not given)	Rin1-Abl PPI inh 16 | Rin1 Abl conf 16 | GFP quencher inactive
Nc1nc(-c2ccc(Br)cc2)cs1	none
COc1ccccc1N1CCN(Cc2ccc(O)c3ncccc23)CC1	Rin1-Abl PPI inh 18 | Rin1 Abl conf inactive | GFP quencher inactive
O=C(CCCSc1nc2ccccc2[nH]1)N1CCN(c2ccccc2)CC1	Rin1-Abl PPI inh 7.0 | Rin1 Abl conf 7.1 | GFP quencher inactive
O=C1/C(=C/C=C/c2ccco2)SC(=S)N1NS(=O)(=O)c1ccccc1	Rin1-Abl PPI inh 13 | Rin1 Abl conf inactive | GFP quencher 26
Cc1ccc(NC(=O)Cn2nc(C(F)(F)F)c3c2CCC3)cc1	Rin1-Abl PPI inh 5.0 | Rin1 Abl conf inactive | GFP quencher inactive
CCCCOc1ccc(C(=O)N2CCN(CC(=O)Nc3ccc(C)cc3)CC2)cc1OC	Rin1-Abl PPI inh 8.6 | Rin1 Abl conf 10.9 | GFP quencher inactive
CCCC(=O)NC(c1cccs1)c1cc([N+](=O)[O-])c2cccnc2c1O (stereo not given)	none
O=C(NN=Cc1cc(=O)[nH]c(=O)[nH]1)c1ccncc1	none
N/C(=N\OC(=O)Cc1cccs1)c1ccc([N+](=O)[O-])cc1	none
O=C(CCS(=O)(=O)c1ccc(Br)cc1)N1CCN(c2ccccc2Cl)CC1	Rin1-Abl PPI inh 9.0 | Rin1 Abl conf inactive | GFP quencher inactive
Cc1noc(C)c1CSc1nc2ccccc2s1	none
CC[C@]12c3[nH]c4ccc(OC)cc4c3CCN1C(=O)C(CC(=O)NCC13CC4CC(CC(C4)C1)C3)C[C@@H]2C(=O)N1CCN(C(=O)c2ccco2)CC1 (stereo not given in full)	Rin1-Abl PPI inh 54 | Rin1 Abl conf 59 | GFP quencher inactive | GFP quench DR inactive
O=C(c1ccc2c(c1)OCO2)N1CCN(c2ncccn2)CC1	Rin1-Abl PPI inh 5.3 | Rin1 Abl conf inactive | GFP quencher inactive
CC[C@]12c3[nH]c4cc(-c5ccco5)ccc4c3CCN1C(=O)[C@@H](CC(=O)NCC13CC4CC(CC(C4)C1)C3)C[C@@H]2C(=O)N1CCN(C(=O)c2ccco2)CC1	none
O=C1/C(=C\c2ccc([N+](=O)[O-])cc2)CCc2ccccc21	Rin1-Abl PPI inh 18 | Rin1 Abl conf inactive | GFP quencher inactive
O=C(CCn1c(=O)oc2ccccc21)NC1=NCCS1	Rin1-Abl PPI inh 10.0 | Rin1 Abl conf inactive | GFP quencher inactive
